Measurements published in ChEMBL document CHEMBL1649132, “Dry powder nitroimidazopyran antibiotic PA-824 aerosol for inhalation” (Antimicrob Agents Chemother, 2009).
Converted amounts (≈) assume the structure as drawn.

How the values were obtained:
[1] = Half life in guinea pig at 40 mg/kg, administered via intratracheal insufflation by HPLC method; assay type: ADME, organism-based, Cavia porcellus; parameters: dose 40 mg/kg, route endotracheal; conditions: in vivo, inhaled or intranasal
In short: (§1)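 Healthy male guinea pigs (463.86 ± 65.11 g), jugular vein cannulated 24 h before dosing; n = 6 or 7 per group. Dosing was i.v. solution 20 mg/kg, oral gavage of mixed micelle suspension (10% hydroxypropyl-β-cyclodextrin, 10% lecithin) 40 mg/kg, or intratracheal insufflation of porous dry powder at nominal 20, 40, 60 mg/kg. For insufflation, the delivered dose was taken by weighing the device before and after. Blood was drawn 0–24 h (to 32 h at 60 mg/kg) and plasma assayed by validated HPLC-UV (standards 0.20–50 µg/ml).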

[2] = Mean residence time in guinea pig at 40 mg/kg, administered via intratracheal insufflation by HPLC method; assay type: ADME, organism-based, Cavia porcellus; parameters: dose 40 mg/kg, route endotracheal; conditions: in vivo, inhaled or intranasal; in short: as §1
[3] = Cmax in guinea pig at 40 mg/kg, administered via intratracheal insufflation by HPLC method; assay type: ADME, organism-based, Cavia porcellus; parameters: dose 40 mg/kg, route endotracheal; conditions: in vivo, inhaled or intranasal; in short: as §1
[4] = Tmax in guinea pig at 40 mg/kg, administered via intratracheal insufflation by HPLC method; assay type: ADME, organism-based, Cavia porcellus; parameters: dose 40 mg/kg, route endotracheal; conditions: in vivo, inhaled or intranasal; in short: as §1
[5] = Bioavailability (0 to infinity) in guinea pig at 40 mg/kg, administered via intratracheal insufflation by HPLC method; assay type: ADME, organism-based, Cavia porcellus; conditions: in vivo, inhaled or intranasal; in short: as §1
[6] = Bioavailability in guinea pig at 40 mg/kg, administered via intratracheal insufflation by HPLC method; assay type: ADME, organism-based, Cavia porcellus; conditions: in vivo, inhaled or intranasal; in short: as §1
[7] = AUC (0 to infinity) in guinea pig at 60 mg/kg, administered via intratracheal insufflation by HPLC method; assay type: ADME, organism-based, Cavia porcellus; parameters: time infinity, dose 60 mg/kg, route endotracheal; conditions: plasma, inhaled or intranasal; in short: as §1
[8] = Elimination rate constant in guinea pig at 60 mg/kg, administered via intratracheal insufflation by HPLC method; assay type: ADME, organism-based, Cavia porcellus; parameters: dose 60 mg/kg, route endotracheal; conditions: in vivo, inhaled or intranasal; in short: as §1
[9] = Half life in guinea pig at 60 mg/kg, administered via intratracheal insufflation by HPLC method; assay type: ADME, organism-based, Cavia porcellus; parameters: dose 60 mg/kg, route endotracheal; conditions: in vivo, inhaled or intranasal; in short: as §1
[10] = Mean residence time in guinea pig at 60 mg/kg, administered via intratracheal insufflation by HPLC method; assay type: ADME, organism-based, Cavia porcellus; parameters: dose 60 mg/kg, route endotracheal; conditions: in vivo, inhaled or intranasal; in short: as §1
[11] = Cmax in guinea pig at 60 mg/kg, administered via intratracheal insufflation by HPLC method; assay type: ADME, organism-based, Cavia porcellus; parameters: dose 60 mg/kg, route endotracheal; conditions: in vivo, inhaled or intranasal; in short: as §1
[12] = Tmax in guinea pig at 60 mg/kg, administered via intratracheal insufflation by HPLC method; assay type: ADME, organism-based, Cavia porcellus; parameters: dose 60 mg/kg, route endotracheal; conditions: in vivo, inhaled or intranasal; in short: as §1
[13] = Bioavailability (0 to infinity) in guinea pig at 60 mg/kg, administered via intratracheal insufflation by HPLC method; assay type: ADME, organism-based, Cavia porcellus; conditions: in vivo, inhaled or intranasal; in short: as §1
[14] = Bioavailability in guinea pig at 60 mg/kg, administered via intratracheal insufflation by HPLC method; assay type: ADME, organism-based, Cavia porcellus; conditions: in vivo, inhaled or intranasal; in short: as §1
[15] = Chemical stability of the compound at 4 degC; assay type: physicochemical
[16] = Chemical stability of the compound at 25 degC; assay type: physicochemical
[17] = Half life in po dosed monkey; assay type: ADME, organism-based, Macaca mulatta; conditions: rhesus monkey, in vivo
[18] = Half life in po dosed dog; assay type: ADME, organism-based, Canis lupus familiaris; conditions: in vivo
[19] = Tmax in po dosed monkey; assay type: ADME, organism-based, Macaca mulatta; conditions: rhesus monkey, in vivo
[20] = Tmax in po dosed rat; assay type: ADME, organism-based; conditions: in vivo
[21] = system: Mycobacterium tuberculosis; assay: Antimicrobial activity against Mycobacterium tuberculosis; assay type: functional
[22] = Ratio of Cmax in guinea pig at 40 mg/kg, po to MIC for Mycobacterium tuberculosis; assay type: functional
[23] = Ratio of Cmax in guinea pig at 40 mg/kg, administered via intratracheal insufflation to MIC for Mycobacterium tuberculosis; assay type: functional; conditions: route endotracheal
[24] = Ratio of Cmax in mouse at 100 mg/kg, po to MIC for Mycobacterium tuberculosis; assay type: functional
[25] = Metabolic stability of the compound assessed as compound remaining in lung of guinea pig administered via intratracheal insufflation; assay type: ADME, tissue-based, Cavia porcellus; conditions: in vivo, inhaled_or_intranasal
In short: (§2)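 After the last blood sample (32 h), the guinea pigs were euthanized by exsanguination. BAL fluid was collected with 5 ml sterile saline and centrifuged. The supernatant was assayed for drug by the plasma HPLC method, adapted for BAL fluid. Routes were i.v. 20 mg/kg, oral 40 mg/kg, or insufflated powder 20, 40, 60 mg/kg; n = 6 or 7.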

[26] = Metabolic stability of the compound assessed as compound remaining in lung of guinea pig at 20 mg/kg, iv after 32 hrs; assay type: ADME, organism-based, Cavia porcellus; parameters: dose 20 mg/kg, route intravenous; conditions: in vivo; in short: as §2
[27] = Metabolic stability of the compound assessed as compound remaining in lung of guinea pig at 40 mg/kg, po after 32 hrs; assay type: ADME, organism-based, Cavia porcellus; parameters: dose 40 mg/kg, route oral; conditions: in vivo; in short: as §2

SMILES: O=[N+]([O-])c1cn2c(n1)OC[C@@H](OCc1ccc(OC(F)(F)F)cc1)C2 [PRETOMANID]
- half-life [1]: 4.38 h
- MRT [2]: 7.52 h
- Cmax [3]: 3420 ng/mL
- Tmax [4]: 3.25 h
- bioavailability [5]: 0.63%
- bioavailability [6]: 1.12%
- AUC(0-inf) [7]: 51000 ng·h/mL
- k el [8]: 3.61e-05 s⁻¹
- half-life [9]: 5.91 h
- MRT [10]: 8.26 h
- Cmax [11]: 4580 ng/mL
- Tmax [12]: 3.6 h
- bioavailability [13]: 0.62%
- bioavailability [14]: 0.74%
- Stability [15]: Stable
- Stability [16]: Stable
- half-life [17]: 2 h
- half-life [18]: 1 h
- Tmax [19]: 3.33 h
- Tmax [20]: 6 h
- MIC [21]: 0.015 µg/mL (≈ 0.0418 µM)
- Ratio [22]: 14
- Ratio [23]: 17
- Ratio [24]: 80
- Activity [25]: Dose-dependent effect
- Stability [26]: Unstable
- Stability [27]: Unstable
